The nature of experiment [1]: inhibitors of TNFa-induced NFkB p65 translocation, primary screen, imaging, HUVEC, MLSMR starter and 10KST1 sets (AID 438;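 active means inhibition above 20% together with a positive visual image hit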;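 further: compound added about 3h40 before a 20 min TNFalpha stimulation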;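 on inhibition: signal is the nuclear over cytoplasmic p65 intensity ratio per well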). To be noted: HUVEC TNFa-induced p65 nuclear translocation; cell count: measured here: nuclei count (cytotoxicity indicator), at 2.08 µM; inhibition: at 2 µM, stronger effect = higher value, 0% TNFa-plus-vehicle, 100% no-TNFa wells.
Experiment [2] can be described thus: reduction of polyQ htt aggregates in cells – imaging, exon1htt(103Q)mCFP cells, high-content imaging, primary screen (AID 483;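 active means visual image review flags a hit and inhibition of aggregation exceeds 20%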;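 further: compound exposure lasted 3 days before fixation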;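 on nuclei count: percent of the per-plate median nuclei count of sample wells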). To be noted: exon1htt(103Q)mCFP cell line, aggregate imaging, at 2 µM; inhibition of aggregation: stronger effect = higher value; nuclei count: measured here: cell count, toxicity.
Experiment [3] can be described thus: endothelial E-selectin expression blockers – imaging, HUVEC, immunofluorescence, MLSMR starter and 10KST1 sets, primary screen (AID 487;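 active means visually confirmed hit in the image check and inhibition above 20%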;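 on inhibition: signal is fraction of cell area covered by stained E-selectin grains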;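 on nuclei count: 100% = median nuclei count of all wells on the same plate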). To be noted: HUVEC TNFalpha-induced E-selectin immunofluorescence imaging, at 2 µM; inhibition: stronger effect = higher value; nuclei count: measured here: cell number, toxicity.
Experiment [4] deals with Voltage-gated potassium channel subunit beta-2 (Rattus norvegicus) (UniProt P62483). The experiment in a line: inhibitors of rat Kvbeta2 reductase activity – biochemical, NADPH fluorescence, primary screen (AID 622;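 active means fluorescence slope higher than the sample average by over 3 SD, cut at about -0.22 in these data, passing the limit was not always enough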;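 further: slope of raw intensity against log time taken from 70 to 1610 s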). Particulars: recombinant KvBeta, 4-cyanobenzaldehyde reduction, at 10 µM, stronger effect = higher value.
Chain of Voltage-gated potassium channel subunit beta-2 (Rattus norvegicus) (P62483 whole entry, looked up): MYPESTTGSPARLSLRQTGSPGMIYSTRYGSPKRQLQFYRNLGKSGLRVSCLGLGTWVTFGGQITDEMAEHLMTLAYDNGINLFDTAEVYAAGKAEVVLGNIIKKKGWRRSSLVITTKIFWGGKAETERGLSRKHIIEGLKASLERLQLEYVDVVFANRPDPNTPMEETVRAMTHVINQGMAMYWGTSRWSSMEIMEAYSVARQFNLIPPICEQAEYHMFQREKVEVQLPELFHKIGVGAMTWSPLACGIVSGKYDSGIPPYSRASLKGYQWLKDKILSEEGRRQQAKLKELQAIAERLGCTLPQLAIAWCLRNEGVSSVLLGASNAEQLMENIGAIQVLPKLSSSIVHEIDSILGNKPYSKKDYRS
Experiment [5] has the same target. The experiment in a line: enhancers of rat Kvbeta2 NADPH turnover – biochemical, NADPH fluorescence, primary screen (AID 623;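 active means NADPH fluorescence slope more negative than the mean of all samples by about 3 SD, 99.7% confidence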;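 further: fluorescence intensity change per second fitted from 20 to 320 s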). Particulars: Recombinant KvBeta, NADPH fluorescence decrease slope, 10 min; at 10 µM; stronger effect = lower value.
The target of experiment [6] is Alpha-2C adrenergic receptor (Homo sapiens) (UniProt P18825). The experiment in a line: compounds altering alpha2C-coupled GIRK flux – cell-based, HEK293 alpha2C/GIRK1/2, thallium flux, primary screen (AID 624;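 active means fluorescence slope after compound addition differing from the mean of all screened samples at 99.7% confidence, in either direction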;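 further: slope of fluorescence ratio to pre-addition baseline per second over 15 to 24 s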). To be noted: thallium flux BTC fluorescence, at 10 µM, actives lie on both sides.
Chain of Alpha-2C adrenergic receptor (Homo sapiens) (P18825 whole entry, looked up): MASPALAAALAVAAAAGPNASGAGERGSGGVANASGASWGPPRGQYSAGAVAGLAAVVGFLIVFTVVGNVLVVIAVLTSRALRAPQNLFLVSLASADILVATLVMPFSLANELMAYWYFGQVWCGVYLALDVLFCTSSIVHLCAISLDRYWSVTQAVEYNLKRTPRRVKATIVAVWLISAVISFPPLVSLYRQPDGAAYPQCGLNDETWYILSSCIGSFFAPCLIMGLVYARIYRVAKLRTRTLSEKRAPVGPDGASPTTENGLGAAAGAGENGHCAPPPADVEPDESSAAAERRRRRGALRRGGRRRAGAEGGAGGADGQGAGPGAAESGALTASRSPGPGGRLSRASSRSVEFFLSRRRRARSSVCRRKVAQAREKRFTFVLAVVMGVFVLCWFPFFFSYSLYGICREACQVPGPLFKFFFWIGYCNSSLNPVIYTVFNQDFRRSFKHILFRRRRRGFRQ
Experiment [7] can be described thus: inhibitors of larval lipid processing in zebrafish, primary screen, whole organism, PED6 fluorescence, gall bladder and intestine (AID 686;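 active means a full or partial loss of lipid-probe fluorescence in the fish gall bladder, intestine or both, judged by eye; inactive means no fluorescence loss, or compound toxic to the fish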;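 further: larvae 5 to 7 days old with five fish per well; signal comes from phospholipase A2 cleavage of quenched PED6 carried via bile; overnight exposure to compound and PED6 before scoring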). Particulars: Zebrafish larvae PED6 lipid processing, fluorescence scoring; screened at 20 µM (by protocol). Put shortly:
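system = live zebrafish larvae aged 5-7 days, whole organism | probe or stimulus = ingested quenched lipid PED6 at 100 nM | doses = 20 µM single dose | timing = overnight exposure | detection = fluorescence microscopy with visual scoring of gall bladder and intestine | read-out = visual per-well fluorescence inhibition score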

Experiment [8] in a line: blockers of RIG-like receptor reporter activation – cell-based, Sendai virus stimulus, luciferase, 10K MLSCN set, TLR/RLR signaling modifier project, primary screen (AID 602276;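 active means inhibition at or above 50% at 10 µM; inactive means inhibition below 50%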;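 further: firefly luciferase from ISG56 promoter only with Renilla not read in this screen; 0% = Sendai virus plus DMSO and 100% = medium plus DMSO without virus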). To be noted: HEK293 RL24 IRF3 luciferase reporter, at 10 µM, stronger effect = higher value. In general terms: Reporter assays use an easily measured gene product as a stand-in for the process of interest.
Experiment [9] in a line: TLR3 IRF3 reporter activation blockers – cell-based, poly I:C stimulus, luciferase, 10K MLSCN set, primary screen (AID 602277). To be noted: HEK293-TLR3 RL24 IRF3 luciferase reporter, at 10 µM, stronger effect = higher value.

We go through 14 compounds from PubChem BioAssay.

Each structure is given as a SMILES string. Activity calls are given as the source filed them.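 How the source made its calls, unless noted: active means inhibition of the reporter signal at or above 50%; inactive means inhibition below 50%.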

Regarding `COc1ccccc1N1CCN(C(=O)C2CCN(S(=O)(=O)c3ccc(F)cc3)CC2)CC1`, in experiment [1], the cell count came to 676. Moreover, the inhibition (commonly the change of the read-out against control, counted positive when it falls) in experiment [1] was 11.9% (inactive); in [3] it was -23.6% (inactive); in [8], -6.92% (inactive); in [9] it was -9.69% (inactive). In addition, the inhibition of aggregation in [2] was 6.6% (inactive). The nuclei count was 108% in experiment [2] and 96.3% in experiment [3]. For the same compound, the fluorescence slope in [4] is -0.415 (inactive). For the same compound, the NADPH fluorescence slope in [5] was -2.3e-05 (inactive). Further, the slope in experiment [6] is 0.00451 (inactive). In addition, the compound was classed as inactive in experiment [7].

As for `COc1ccc(OC)c(NC(=O)CS(=O)(=O)c2ccccc2)c1`, in experiment [1], the cell count is 410. Further, the inhibition in experiment [1] was -0.6% (inactive); in [3], -66.5% (inactive); in [8] it was -3.16% (inactive); in experiment [9], 6.62% (inactive). For the same compound, in experiment [2], the inhibition of aggregation was -1.6% (inactive). Besides, the nuclei count in experiment [2] amounted to 107%; in experiment [3], 121%. In addition, the fluorescence slope in experiment [4] was -0.438 (inactive). The NADPH fluorescence slope in experiment [5] was 1.3e-05 (inactive). For the same compound, in experiment [6], the slope was 0.00539 (inactive). Further, in experiment [7], the compound was classed as inactive.

For `O=C(c1nn2cccnc2c1Cl)N1CCN(c2ccccc2)CC1`, in experiment [1], the cell count was 344. The inhibition in [1] is 3.6% (inactive); in [3] it was -45.6% (inactive); in [8], 11.4% (inactive); in [9], 1.58% (inactive). Moreover, the inhibition of aggregation in [2] was -7.7% (inactive). The nuclei count in [2] is 80.1%; in experiment [3], 94.5%. In experiment [4], the fluorescence slope is -0.424 (inactive). Further, in experiment [5], the NADPH fluorescence slope is -2.5e-05 (inactive). The slope in experiment [6] is 0.00475 (inactive). For the same compound, the call in [7] was inactive.

For the compound `Cc1nc2ncnn2c(N2CCC(C(=O)NCC3CCCO3)CC2)c1Cc1ccccc1` (stereo not drawn), the cell count in experiment [1] came to 642. Moreover, the inhibition in [1] is -10.1% (inactive); in experiment [3], -143% (inactive); in experiment [8], 8.8% (inactive); in experiment [9], 19.2% (inactive). The inhibition of aggregation in experiment [2] is -26.5% (inactive). The figures for the nuclei count in [2] and in experiment [3] were 97% and 112%, respectively. The fluorescence slope in experiment [4] was -0.407 (inactive). The NADPH fluorescence slope in experiment [5] is -2.8e-05 (inactive). Besides, the slope in [6] was 0.00509 (inactive). Moreover, in [7], the outcome was inactive.

`COC(=O)c1ccc(CSc2nc3ccccc3s2)o1`: the cell count in experiment [1] is 483. Moreover, the inhibition in [1] was -6.3% (inactive); in experiment [3] it was -0.4% (inactive); in [8], -35.6% (inactive); in experiment [9], -50.2% (inactive). Moreover, the inhibition of aggregation in experiment [2] was -4% (inactive). The nuclei count in experiment [2] stood at 126%; in experiment [3], 104%. The fluorescence slope in [4] was -0.47 (inactive). In addition, in [5], the NADPH fluorescence slope was -1.1e-05 (inactive). The slope in [6] is 0.00436 (inactive). Further, the call in experiment [7] was inactive.

For the compound `Clc1ccc(Cl)c(-c2nn3c(Cn4cnc5ccccc54)nnc3s2)c1`, in [1], the cell count amounted to 566. Besides, the inhibition in experiment [1] is 15.8% (inactive); in experiment [3], -91.4% (inactive); in [8], 13.6% (inactive); in experiment [9] it was 13.1% (inactive). In [2], the inhibition of aggregation is -6.5% (inactive). For the same compound, the figures for the nuclei count in experiment [2] and in [3] were 102% and 121%, respectively. Further, the fluorescence slope in experiment [4] is -0.446 (inactive). Further, the NADPH fluorescence slope in experiment [5] was -3.8e-05 (inactive). Also, the slope in experiment [6] was 0.00462 (inactive). In addition, the compound was called inactive in [7].

As for `COc1ccc(OC)c(NS(=O)(=O)Cc2ccccc2)c1`, in experiment [1], the cell count was 356. Further, the inhibition is 6.3% (inactive) in experiment [1], -73.7% (inactive) in [3], 13.9% (inactive) in experiment [8] and 16.5% (inactive) in experiment [9]. In [2], the inhibition of aggregation is -14.8% (inactive). Besides, the values for the nuclei count in experiment [2] and in [3] were 110% and 120%, respectively. The fluorescence slope in experiment [4] is -0.424 (inactive). The NADPH fluorescence slope in experiment [5] was -1.8e-05 (inactive). The slope in experiment [6] is 0.00242 (inactive). Moreover, the compound was classed as inactive in experiment [7].

Regarding `CCOC(=O)c1c(C)oc2ccc(NS(=O)(=O)c3ccc4c5c(cccc35)C(=O)N4)cc12`, the cell count in [1] came out at 429. For the same compound, the inhibition is 6.5% (inactive) in [1], -185% (inactive) in [3], 21.2% (inactive) in [8] and 2.01% (inactive) in experiment [9]. For the same compound, the inhibition of aggregation in [2] was -5.8% (inactive). The figures for the nuclei count in experiment [2] and in experiment [3] were 99% and 114%, respectively. In experiment [4], the fluorescence slope is -0.223 (inactive). In addition, the NADPH fluorescence slope in [5] was -1.1e-05 (inactive). Besides, the slope in [6] is 0.00563 (inactive). For the same compound, in experiment [7], the call was inactive.

With `O=C(CCC(=O)OCC(=O)c1ccccc1)NC1CCCCC1`, in experiment [1], the cell count was determined as 449. Further, the inhibition was 1.2% (inactive) in experiment [1], 30.3% (inactive) in experiment [3], -0.183% (inactive) in experiment [8] and 97.3% (active) in [9]. In addition, the inhibition of aggregation in [2] was 1.6% (inactive). Further, the figures for the nuclei count in experiment [2] and in [3] were 95% and 112%, respectively. For the same compound, the fluorescence slope in [4] was -0.356 (inactive). Besides, the NADPH fluorescence slope in experiment [5] is -6.3e-05 (inactive). For the same compound, the slope in experiment [6] was 0.00794 (inactive). In experiment [7], the compound was classed as inactive.

For the compound `NC(=O)c1ccsc1NC(=O)COC(=O)Cc1ccsc1`, the cell count in [1] amounted to 246. The inhibition in experiment [1] is -18.9% (inactive); in [3] it was 26.2% (inactive); in [8] it was 9.36% (inactive); in experiment [9] it was 10.7% (inactive). Moreover, the inhibition of aggregation in experiment [2] is 17.1% (inactive). Besides, the figures for the nuclei count in experiment [2] and in [3] were 81% and 75.6%, respectively. Also, the fluorescence slope in experiment [4] was -0.453 (inactive). Moreover, the NADPH fluorescence slope in [5] is -4.6e-05 (inactive). Further, the slope in experiment [6] is 0.00509 (inactive). In addition, the call in [7] was inactive.

On to `CCC(C(=O)NC(C)CCc1ccco1)n1nc(C)n2c(cc3occc32)c1=O` (stereo not drawn), for which, in [1], the cell count amounted to 488. The inhibition in experiment [1] is 6% (inactive); in experiment [3], -121% (inactive); in [8], 2.28% (inactive); in [9] it was 2.25% (inactive). The inhibition of aggregation in experiment [2] was -13.2% (inactive). For the same compound, the nuclei count in experiment [2] is 84.5%; in [3] it was 98.3%. Also, the fluorescence slope in experiment [4] was -0.475 (inactive). Besides, in [5], the NADPH fluorescence slope was -2e-05 (inactive). Besides, the slope in experiment [6] is 0.00405 (inactive). In addition, the result in [7] was inactive.

For the compound `O=C(Nc1cccnc1)c1cc2c(ccc3ccccc32)o1`, the cell count in [1] turned out to be 489. The inhibition in experiment [1] is 8.1% (inactive); in [3] it was -160% (inactive); in [8], -38.2% (inactive); in experiment [9], -135% (inactive). Moreover, the inhibition of aggregation in experiment [2] is -7.4% (inactive). Besides, the nuclei count worked out at 104% in [2] and 140% in experiment [3]. The fluorescence slope in experiment [4] was -0.355 (inactive). Also, the NADPH fluorescence slope in experiment [5] is -4.5e-05 (inactive). For the same compound, in [6], the slope is 0.00441 (inactive). Besides, in experiment [7], the compound was classed as inactive.

Regarding `Cc1cc(NC(=O)Cc2c(F)cccc2Cl)no1`, the cell count in [1] was 586. Moreover, the inhibition in [1] is -1.1% (inactive); in [3] it was 34.2% (inactive); in experiment [8], 14.4% (inactive); in [9], 19.6% (inactive). The inhibition of aggregation in experiment [2] was -15.9% (inactive). In addition, the nuclei count was 99.9% in [2] and 94.3% in experiment [3]. Moreover, in [4], the fluorescence slope is -0.44 (inactive). Further, the NADPH fluorescence slope in [5] was -2.5e-05 (inactive). Also, the slope in experiment [6] is 0.00621 (inactive). In experiment [7], the outcome was inactive.

Consider `Cn1c(CN2CCCCC2)nc2cc(NC(=O)c3ccccc3)ccc21`, for which the cell count in experiment [1] was found to be 435. The inhibition is -0.8% (inactive) in [1], 2.3% (inactive) in experiment [3], -17.4% (inactive) in experiment [8] and 98.6% (active) in [9]. For the same compound, the inhibition of aggregation in experiment [2] was 3.4% (inactive). Further, the nuclei count worked out at 85.3% in experiment [2] and 92.4% in experiment [3]. Further, in experiment [4], the fluorescence slope was -0.438 (inactive). Further, the NADPH fluorescence slope in experiment [5] was -9.5e-07 (inactive). Also, the slope in experiment [6] is 0.00451 (inactive). Besides, in [7], the compound was called inactive.
